Test results published in ChEMBL document CHEMBL1938319, “Design, synthesis, and in vitro antiproliferative activity of novel Dasatinib derivatives” (Bioorg Med Chem Lett, 2012).

What was measured:
U-937 [1] = assay: Growth inhibition of human U937 cells at 10 uM after 72 hrs by WST-8 reagent based MTT assay; assay type: functional; conditions: U-937, 72 h, read-out: GI
Procedure, shortened: (§1)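 Single-concentration screen at 10 μM on K562 or U937 cells in RPMI1640 with 10% FBS, 5.0 × 10³ cells/well, settled 4 h, then 72 h exposure at 37 °C, 5% CO₂. WST-8/1-methoxyphenazinium reagent added for 1.5 h. A450 read with 650 nm correction. Growth given as % absorbance relative to vehicle control, averaged over three independent experiments.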

K562 [2] = assay: Growth inhibition of human K562 cells at 10 uM after 72 hrs by WST-8 reagent based MTT assay; assay type: functional; conditions: K562, 72 h, read-out: GI; procedure, shortened: as §1
U-937 [3] = assay: Cytotoxicity against human U937 cells after 72 hrs by WST-8 reagent based MTT assay; assay type: functional, cell-based; conditions: U-937, 72 h
Procedure, shortened: (§2)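 K562 or U937 cells in RPMI1640 with 10% FBS, 5.0 × 10³ cells/well, settled 4 h at 37 °C, 5% CO₂. Exposed to compound for 72 h. Medium removed, then WST-8 reagent (5 mM WST-8, 0.2 mM 1-methoxyphenazinium salt, 150 mM NaCl) added for 1.5 h at 37 °C. Absorbance read at 450 nm, corrected at 650 nm, as % of vehicle control. IC50 from concentration–response curve fitting. Three independent experiments averaged.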

K562 [4] = assay: Cytotoxicity against human K562 cells after 72 hrs by WST-8 reagent based MTT assay; assay type: functional, cell-based; conditions: K562, 72 h; procedure, shortened: as §2

| SMILES | inhibition of growth at 10 µM (U-937 [1]) [%] | inhibition of growth at 10 µM (K562 [2]) [%] | IC50 (U-937 [3]) [µM] | IC50 (K562 [4]) [µM] |
| --- | --- | --- | --- | --- |
| COc1cc2c(Nc3ccc4sc(C(=O)Nc5c(C)cccc5Cl)cc4c3)ncnc2cc1OCCCN1CCOCC1 | 56.2 | 9.99 | 9.09 | – |
| COc1cc2c(Nc3ccc4sc(C(=O)Nc5c(C)cccc5Cl)cc4c3)ncnc2cc1OCCCN1CCCCC1 | 75.7 | 71.8 | 4.34 | 4.01 |
| CCN(CCO)CCCOc1cc2ncnc(Nc3ccc4sc(C(=O)Nc5c(C)cccc5Cl)cc4c3)c2cc1OC | 76.9 | 59.8 | 4.25 | 8.97 |
| CCN(CC)CCCOc1cc2ncnc(Nc3ccc4sc(C(=O)Nc5c(C)cccc5Cl)cc4c3)c2cc1OC | 78 | 72.5 | 4.01 | 3.55 |
| COc1cc2c(Nc3ccc4sc(C(=O)Nc5c(C)cccc5Cl)cc4c3)ncnc2cc1OCCCN1CCN(C)CC1 | 76 | 51.2 | 3.48 | 9.88 |
| COc1cc2c(Nc3ccc4sc(C(=O)Nc5c(C)cccc5Cl)cc4c3)ncnc2cc1OCCCN1CCCCC1C (stereo not drawn) | 80.2 | 84.2 | 3.45 | 2.15 |
| Cc1nc(Nc2ccc3sc(C(=O)Nc4c(C)cccc4Cl)cc3c2)cc(N2CCOCC2)n1 | 8.37 | 13.9 | – | – |
| Cc1nc(Nc2ccc3sc(C(=O)Nc4c(C)cccc4Cl)cc3c2)cc(N2CCCCC2)n1 | 20.6 | 8.78 | 20 | – |
| Cc1nc(Nc2ccc3sc(C(=O)Nc4c(C)cccc4Cl)cc3c2)cc(N2CCN(C)CC2)n1 | 40.6 | 32.4 | 15 | 17 |
| CCN1CCN(c2cc(Nc3ccc4sc(C(=O)Nc5c(C)cccc5Cl)cc4c3)nc(C)n2)CC1 | 46.5 | 33.9 | 13.1 | 16.9 |
| Cc1nc(Nc2ccc3sc(C(=O)Nc4c(C)cccc4Cl)cc3c2)cc(N2CCN(CCO)CC2)n1 | 37.1 | 27.8 | 13.7 | 21.9 |
| Cc1nc(Nc2ccc3sc(C(=O)Nc4c(C)cccc4Cl)cc3c2)cc(N2CCC(C)CC2)n1 | 24.6 | 20.5 | 20.6 | 22.2 |
| Cc1nc(Nc2ncc(C(=O)Nc3c(C)cccc3Cl)s2)cc(N2CCN(CCO)CC2)n1 [DASATINIB] | 37.2 | 37.4 | 13.6 | 12.8 |
